# Most compounds without a hit are left out; they make up all but 2.9% or so of the library.
# dFosB act-1: activators of mouse delta FosB homodimer. P13346. purified delta FosB, TAMRA-CDK5 oligo fluorescence polarization; percent of positive-control signal above neutral wells. activation, % at 25 µM. actives 0.99% (n = 340,000). AID 493131;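 active = mean activation above about 17%, with every replicate also reaching it, limit read from the data, passing the limit was not always enough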
# CDK5 inh: inhibitors of human CDK5/p35 kinase; Q00535+Q15078; Recombinant CDK5/p35, ADP-Glo luminescence, 60 min; inhibition, % at 10 µM; actives 0.01% (n = 330,000); AID 488839;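 active = highest replicate inhibition of at least 50% and at least 75% of replicates reaching 50%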
# Target sequence (Q00535 whole entry, looked up): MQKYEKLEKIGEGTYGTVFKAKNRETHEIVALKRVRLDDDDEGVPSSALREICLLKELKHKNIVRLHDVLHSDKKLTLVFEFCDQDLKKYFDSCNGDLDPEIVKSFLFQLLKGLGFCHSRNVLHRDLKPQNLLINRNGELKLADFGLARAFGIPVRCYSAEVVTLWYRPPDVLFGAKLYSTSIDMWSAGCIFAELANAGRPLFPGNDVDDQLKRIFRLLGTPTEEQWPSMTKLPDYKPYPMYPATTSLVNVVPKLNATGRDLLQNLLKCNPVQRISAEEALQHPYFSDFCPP
# Target sequence (Q15078 whole entry, looked up): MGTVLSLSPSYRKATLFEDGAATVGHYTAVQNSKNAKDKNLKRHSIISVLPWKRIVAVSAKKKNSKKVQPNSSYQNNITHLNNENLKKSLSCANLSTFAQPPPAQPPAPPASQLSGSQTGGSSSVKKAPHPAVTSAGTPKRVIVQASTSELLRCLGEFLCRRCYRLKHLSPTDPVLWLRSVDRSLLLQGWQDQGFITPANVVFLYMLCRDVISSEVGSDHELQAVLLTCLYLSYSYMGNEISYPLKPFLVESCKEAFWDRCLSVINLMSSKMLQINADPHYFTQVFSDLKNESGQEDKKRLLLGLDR
# GSIS activator: GLuc luminescence reporter in INS-1E cells, primary screen for activators of glucose-dependent secretion of insulin | INS-1E GLuc reporter insulin secretion, 2-3 h | activation, % at 16.6 µM | actives 0.61% (n = 370,000);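 active = lowest replicate activation of at least 40%, so every replicate reaches that level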
# Cneo AK release: Cryptococcus neoformans lysis via adenylate kinase release; lysis activity, % at 15 µM; AID 651654; C. neoformans lysis, adenylate kinase release luminescence, 4 h; normalised: neutral wells 0, clomiphene wells 100; actives 0.2% (n = 360,000);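 active = mean lysis activity across replicates of at least 80%, whatever share of replicates individually reach that level; inactive = mean lysis activity below 80%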
#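 Assay system: Cryptococcus neoformans yeast cells / Dosing: single-point compound dose / Timing: 4 h at 37 °C static, read 1 h later / Measured by: luminescence of released adenylate kinase using an AK detection reagent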
# HIV Env fusion: HIV envelope-mediated fusion inhibition; HeLa-JRFL Env/CEM21 cell fusion, luciferase; inhibition, % at 12.3 µM; actives 1.1% (n = 360,000); AID 651610;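 active = mean replicate inhibition score of at least 50 and every replicate individually at or above 50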
# PAX8 inh HTS: PAX8 transcriptional activity inhibition; inhibition, % at 12.6 µM; RMG-I TPO-luciferase reporter, SteadyGlo, 24 h; actives 1.2% (n = 360,000); AID 652154;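 active = mean replicate inhibition at least 60% with every replicate also reaching 60%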;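 also: luciferase light reporting Pax8 driven TPO promoter activity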
# dFosB act-2: activators of mouse delta FosB homodimer DNA binding. shares compounds with dFosB act-1. purified delta FosB, TAMRA-CDK5 oligo fluorescence polarization; normalised: neutral wells 0, positive control 100. activation, % at 24.9 µM. 2,400 tested, under 10 active. AID 588690;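 active = highest replicate activation at or above 34% and every replicate reaching that threshold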;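 also: higher polarization means more probe DNA bound by delta FosB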
# Hits are given with their value; . = inactive; ? = inconclusive; / = no result shown.
SMILES,dFosB act-1,CDK5 inh,GSIS activator,Cneo AK release,HIV Env fusion,PAX8 inh HTS,dFosB act-2
Cc1cc([N+](=O)[O-])ccc1NC(=O)Nc1ccc(F)cc1F,24.4,.,.,/,.,.,.
COc1ccc(S(=O)(=O)Nc2cccc(-c3ccc4nncn4n3)c2)cc1,21.2,.,.,.,.,.,.
COc1ccc(CNC(=O)CSc2nnc3c(n2)[nH]c2ccc(OC)cc23)cc1,40.0,.,.,/,.,.,.
COc1ccc(C(=O)O/N=C(\N)c2ccc(OC)c(OC)c2)c(OC)c1,.,.,/,.,/,/,/
C[C@H]1CN([C@@H](C)CO)C(=O)c2c(c3ccccc3n2C)-c2ccccc2CO[C@@H]1CN(C)S(=O)(=O)c1cccc(F)c1,/,/,.,.,.,102,/
O=C([C@@H]1[C@@H](CO)[C@@H]2Cn3c(cccc3=O)[C@H]1N2Cc1cccc(Cl)c1)N1CCCCC1,/,/,.,.,/,.,/
Cc1ccc(OCCCCCCN2CCNCC2)c(Br)c1,23,.,.,.,.,.,.
Cc1cccc(NC(=S)N(C)C)c1C,.,.,.,/,.,.,/
N/C(=N/O)c1nc(N2CCCCC2)nc(N2CCCCC2)n1,.,.,/,.,/,/,/
C#CCn1c(=NC(=O)c2ccco2)sc2cccc(Cl)c21,26.2,.,.,/,.,.,.
O=[N+]([O-])c1ccc2[nH]cc(S(=O)(=O)N3CCN(c4cccc(Cl)c4)CC3)c2c1,26,.,.,.,.,.,.
COc1ccc2[nH]c3nc(SCc4nnc(-c5ccccc5)o4)nnc3c2c1,18.9,.,/,/,?,/,.
CCOc1ccc2nc(NC(=O)c3ccc(OC)c(S(=O)(=O)N4CCOCC4)c3)sc2c1,26,.,/,.,.,.,.
O=C(Nc1cccc(NC(=O)c2ccco2)c1)c1ccc([N+](=O)[O-])cc1,20.4,.,.,/,.,.,.
C[C@@H]1CN([C@H](C)CO)C(=O)c2cc(NC(=O)Cc3ccccc3)ccc2O[C@@H](C)CCCCO[C@@H]1CN(C)Cc1ccc(Cl)c(Cl)c1,/,/,.,.,.,.,/
Cc1ccc(Sc2cc(Cl)nc(N)n2)cc1,58,.,/,.,/,/,.
C[C@@H]1CN([C@@H](C)CO)C(=O)c2cc(NS(=O)(=O)c3ccc(F)cc3)ccc2O[C@@H](C)CCCCO[C@@H]1CN(C)C(=O)CCC(F)(F)F,/,/,.,.,.,.,/
O=C(/C=C/c1ccccc1)Nc1cc(NC(=O)/C=C/c2ccccc2)cc(C(=O)O)c1,.,.,.,.,.,.,/
COc1ccc(C(=O)N/N=C/c2cn[nH]c2-c2ccc(OC)cc2OC)cc1,17,.,.,.,/,.,.
O=C(CCCn1c(=O)c2cccn2c2cccnc21)NCc1cccc(Br)c1,.,.,.,.,.,.,/
O=S(=O)(Cc1ccccc1)c1ccccc1-c1nnc(-c2ccccc2)o1,31.7,.,/,.,/,/,.
C[C@@H]1CN([C@H](C)CO)C(=O)Cc2cc(N(C)C)ccc2O[C@H]1CN(C)Cc1ccc(C(=O)Nc2ccccc2N)cc1,/,/,.,.,.,.,/
O=C(C[C@@H]1C=C[C@@H](NC(=O)CN2CCOCC2)[C@@H](CO)O1)NCCc1ccncc1,/,/,.,/,/,/,/
CC(=O)Nc1ccc2c(c1)C(=O)N(c1cccc(C)c1)C2=O,20,.,.,/,.,.,.
Cc1ccc(NC(=O)Cn2cc(C(F)(F)F)cc(Cl)c2=O)cc1Cl,22.7,.,.,/,.,.,.
SMILES,dFosB act-1,CDK5 inh,GSIS activator,Cneo AK release,HIV Env fusion,PAX8 inh HTS,dFosB act-2
COc1cc(/C=N\NC(=O)c2ccc(-c3ccccc3)cc2)ccc1OCC(N)=O,66,.,.,.,.,.,.
C[C@@H]1CN([C@H](C)CO)S(=O)(=O)c2ccc(-c3ccccc3F)cc2O[C@H]1CN(C)Cc1cncnc1,/,/,.,.,.,/,/
CCN1CCN(C(=O)c2ccc3c(=O)n(CCC4=CCCCC4)c(=O)[nH]c3c2)CC1,.,.,/,.,.,.,/
C[C@@H]1CCCCO[C@H](CN(C)Cc2ccc(C(F)(F)F)cc2)[C@H](C)CN([C@H](C)CO)C(=O)c2cc(NC(=O)CCCN(C)C)ccc2O1,/,/,.,.,.,/,/
CCCNC(=O)[C@@H]1[C@@H](CO)[C@@H]2Cn3c(ccc(/C=C/c4ccccc4)c3=O)[C@@H]2N1CCC,/,/,.,.,/,/,/
CN1/C(=C\C(=O)c2ccco2)C(C)(C)c2ccccc21,24,.,.,.,/,/,.

# Source: PubChem BioAssay (Broad Institute)
